Assay results published in ChEMBL document CHEMBL3813630, “Coumarin carboxylic acids as monocarboxylate transporter 1 inhibitors: In vitro and in vivo studies as potential anticancer agents” (Bioorg Med Chem Lett, 2016).

Columns and labels:
[1] = biological target: T1, Monocarboxylate transporter 1 (Rattus norvegicus, UniProt P53987); experiment: Inhibition of MCT1 in rat brain endothelial 4 cells assessed as L-[14C]-Lactate Uptake after 15 mins by scintillation spectrometric analysis; type: cell-based
T1 sequence (P53987 whole entry): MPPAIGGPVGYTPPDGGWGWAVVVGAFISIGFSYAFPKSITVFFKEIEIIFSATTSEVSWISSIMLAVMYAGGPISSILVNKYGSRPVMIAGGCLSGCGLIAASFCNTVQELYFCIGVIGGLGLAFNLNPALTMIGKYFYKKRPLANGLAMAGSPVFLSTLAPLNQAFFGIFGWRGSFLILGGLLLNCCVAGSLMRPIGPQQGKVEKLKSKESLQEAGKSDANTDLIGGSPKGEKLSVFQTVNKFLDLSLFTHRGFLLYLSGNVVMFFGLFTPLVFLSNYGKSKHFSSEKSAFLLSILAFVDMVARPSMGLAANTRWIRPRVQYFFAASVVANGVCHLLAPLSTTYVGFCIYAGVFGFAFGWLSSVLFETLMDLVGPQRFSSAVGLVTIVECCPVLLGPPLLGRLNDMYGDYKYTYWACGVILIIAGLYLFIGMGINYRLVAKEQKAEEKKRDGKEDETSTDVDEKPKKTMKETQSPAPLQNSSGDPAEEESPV

[2] = Cytotoxicity against mouse GL261 cells expressing luc2 assessed as reduction in cell viability after 72 hrs by MTT assay; type: functional, cell-based; details: GL261, 72 h
How it was run: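 GL261-luc2 cells grown in DMEM, 10% FBS, 50 μg/mL geneticin, penicillin-streptomycin; 5 × 10^3 cells/well, 24 h at 37 °C, 5% CO2, then compound in replicate for 72 h.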

MDA-MB-231 [3] = experiment: Cytotoxicity against human MDA-MB-231 cells expressing luc2 assessed as reduction in cell viability after 72 hrs by MTT assay; type: functional, cell-based; details: MDA-MB-231, 72 h
How it was run: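 MDA-MB-231 cells grown in DMEM, 10% FBS, penicillin-streptomycin; 5 × 10^3 cells/well, 24 h at 37 °C, 5% CO2, then compound in replicate for 72 h.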

[4] = Permeability across apical side at pH 6.5 to basolateral side at pH 7.4 in human Caco2 cells assessed as compound recovery at 10 uM; type: ADME, cell-based; details: caco-2, pH 6.5, 10 µM
[5] = Permeability across basolateral side at pH 6.5 to apical side at pH 7.4 in human Caco2 cells assessed as compound recovery at 10 uM; type: ADME, cell-based; details: caco-2, pH 6.5, 10 µM
[6] = Efflux ratio of permeability from basolateral to apical side over apical to basolateral side in human Caco2 cells; type: ADME, cell-based; details: caco-2
Mus musculus [7] = experiment: Toxicity in CD-1 mouse assessed as change in body weight at 20 mg/kg, ip qd; type: organism-based; details: in vivo
How it was run: (§1)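 Healthy CD-1 mice were dosed once daily, either 20 mg/kg ip or 100 mg/kg by oral gavage. Control mice received vehicle (10% DMSO in saline). Animals were monitored for mortality, body weight change and apparent side effects, compared with the vehicle group. The study was conducted by GenScript under an approved IACUC protocol.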

Mus musculus [8] = experiment: Toxicity in CD-1 mouse assessed as change in body weight at 100 mg/kg, administered via oral gavage qd; type: organism-based; details: in vivo; how it was run: as §1
Mus musculus [9] = experiment: Toxicity in CD-1 mouse assessed as visible toxic effects at 20 mg/kg, ip qd; type: organism-based; details: in vivo; how it was run: as §1
Mus musculus [10] = experiment: Toxicity in CD-1 mouse assessed as visible toxic effects at 100 mg/kg, administered via oral gavage qd; type: organism-based; details: in vivo; how it was run: as §1
Mus musculus [11] = experiment: Toxicity in CD-1 mouse assessed as mortality at 20 mg/kg, ip qd; type: organism-based; details: in vivo; how it was run: as §1
Mus musculus [12] = experiment: Toxicity in CD-1 mouse assessed as mortality at 100 mg/kg, administered via oral gavage qd; type: organism-based; details: in vivo; how it was run: as §1
[13] = Antitumor activity against MCT1 expressing mouse GL261 cells coexpressing luc2 syngrafted in C57BL/6 mouse assessed as tumor growth inhibition at 20 mg/kg, ip qd; type: functional; details: C57BL/6, GL261, ip, read-out: TGI
How it was run: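 GL261-luc2 cells (5 × 10^6) in 1:1 matrigel-PBS injected into right flank of C57BL/6 mice (male and female); randomized, n = 6; dosing began at tumor volume 200 mm3; vehicle 10% DMSO in saline. Caliper measurement every 2–3 days, V = ab²/2. At study end tumors excised and weighed; % inhibition = [(C − T)/C] × 100 on mean tumor weights. Mann-Whitney test.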

MDA-MB-231 [14] = experiment: Antitumor activity against MCT4 expressing human MDA-MB-231 cells coexpressing luciferase xenografted in SCID mouse assessed as tumor growth inhibition at 20 mg/kg, ip qd measured on day 19; type: functional; details: MDA-MB-231, ip, 456 h, read-out: TGI
How it was run: (§2)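 Female SCID mice, right flank injected with 10 × 10^6 MDA-MB-231 cells in 1:1 matrigel-PBS; randomized, n = 6; dosing started at mean tumor volume ~100 mm3; vehicle 10% DMSO in saline. Study ended day 19; tumors excised and weighed; % inhibition = [(C − T)/C] × 100 from mean tumor weights versus vehicle. Mann-Whitney test.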

MDA-MB-231 [15] = experiment: Antitumor activity against MCT4 expressing human MDA-MB-231 cells coexpressing luciferase xenografted in SCID mouse assessed as tumor growth inhibition at 100 mg/kg, administered via oral gavage qd measured on day 19; type: functional; details: MDA-MB-231, po, 456 h, read-out: TGI; how it was run: as §2
MDA-MB-231 [16] = experiment: Antitumor activity against MCT4 expressing human MDA-MB-231 cells coexpressing luciferase xenografted in SCID mouse assessed as tumor growth inhibition at 0.5 mg/kg, ip for 5 days per week measured on day 19; type: functional; details: MDA-MB-231, ip, read-out: TGI; how it was run: as §2

Row | IC50 [1] | Drug recovery [5] | Compound | IC50 [2] | IC50 (MDA-MB-231 [3]) | Drug recovery [4] | other results
1 | 0.38 µM | – | O=C(O)c1cc2ccc(N3CCCC3)cc2oc1=O | > 250 µM | > 250 µM | – | –
2 | 0.45 µM | – | CCCN(CCC)c1ccc2cc(C(=O)O)c(=O)oc2c1 | > 250 µM | > 250 µM | – | –
3 | 0.21 µM | – | C#CCN(CC#C)c1ccc2cc(C(=O)O)c(=O)oc2c1 | > 250 µM | > 250 µM | – | –
4 | 0.17 µM | – | C=CCN(CC=C)c1ccc2cc(C(=O)O)c(=O)oc2c1 | > 250 µM | > 250 µM | – | –
5 | – | – | COc1cc2c(c(OC)c1OC)-c1ccc(OC)c(=O)cc1[C@@H](NC(C)=O)CC2 [COLCHICINE] | – | – | 75% | –
6 | – | – | COc1cccc2c1C(=O)c1c(O)c3c(c(O)c1C2=O)C[C@@](O)(C(=O)CO)C[C@@H]3O[C@H]1C[C@H](N)[C@H](O)[C@H](C)O1 [DOXORUBICIN] | – | – | – | inhibition in vivo at 0.5 mg/kg (MDA-MB-231 [16]): 50%
7 | – | 72% | CC(CCc1ccccc1)NCC(O)c1ccc(O)c(C(N)=O)c1 (stereo not given) [LABETALOL] | – | – | 66% | –
8 | – | 80% | CC(C)NCC(O)COc1cccc2ccccc12 (stereo not given) [PROPRANOLOL] | – | – | 67% | –
9 | – | 85% | CNC(=C[N+](=O)[O-])NCCSCc1ccc(CN(C)C)o1 [RANITIDINE] | – | – | – | –
10 | – | – | Cn1nnc2c(C(N)=O)ncn2c1=O [TEMOZOLOMIDE] | – | – | – | inhibition in vivo at 20 mg/kg [13]: 81%

Row | Compound | IC50 [1] | Drug recovery [5] | IC50 [2] | IC50 (MDA-MB-231 [3]) | Drug recovery [4] | other results
11 | O=C(O)c1cc2ccc(N(Cc3ccccc3)Cc3ccccc3)cc2oc1=O | 0.09 µM | 55% | > 250 µM | 240 µM | 34% | Ratio [6]: 0.2; Activity (Mus musculus [7]): Non-toxic; Activity (Mus musculus [8]): Non-toxic; Activity (Mus musculus [9]): Non-toxic; Activity (Mus musculus [10]): Non-toxic; Activity (Mus musculus [11]): Non-toxic; Activity (Mus musculus [12]): Non-toxic; inhibition in vivo at 20 mg/kg [13]: 77%; inhibition in vivo at 20 mg/kg (MDA-MB-231 [14]): 10%; inhibition in vivo at 100 mg/kg (MDA-MB-231 [15]): 13%
